Among the data in ChEMBL document CHEMBL1629663, “Postantibiotic effects of telavancin against 16 gram-positive organisms” (Antimicrob Agents Chemother, 2009) are MIC and PAE values, retold here.

In brackets after ≈: the same amount, converted by molar mass.

Holding throughout (assay type): functional
Experiment [1] concerns Staphylococcus aureus. Nature of the experiment: Antimicrobial activity against vancomycin-susceptible-, methicillin-resistant Staphylococcus aureus ATCC 33591 by microdilution method.
Experiment [2] deals with Staphylococcus aureus. Description: Antimicrobial activity against vancomycin-intermediate-, methicillin-resistant Staphylococcus aureus 770 assessed as time required to induce post antibiotic sub-MIC effect at 0.4 times MIC […] by plate counting method. The method in brief: (§1)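 PAE was first induced with 10× MIC for 1 h at 35°C (inoculum about 5 × 10^6 CFU/ml, Mueller-Hinton broth) and ended by 1:1,000 dilution. Cultures were then split and given 0.2, 0.3 or 0.4× MIC, with one tube left without drug. Viable counts were taken before exposure, after dilution, then every 2 h until McFarland no. 1 turbidity. Two separate experiments, each with a new inoculum.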

In experiment [3] the test system is Staphylococcus aureus. Description: Antimicrobial activity against vancomycin-resistant-, methicillin-resistant Staphylococcus aureus 510 by microdilution method.
In experiment [4] the test system is Staphylococcus aureus. Description: Antimicrobial activity against vancomycin-susceptible-, methicillin-resistant Staphylococcus aureus ATCC 33591 assessed as post-antibiotic effect at 10 times MIC pre-exposed to Telavancin for 1 hr by plate counting method. The procedure, abridged: (§2)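 Direct colony suspensions (~5 × 10^6 CFU/ml) were exposed to 10× MIC for 1 h at 35°C with shaking in Mueller-Hinton broth, then diluted 1:1,000 to remove drug. Viable plate counts were taken before exposure, at 0 h, then every 2 h until turbidity reached McFarland 1. PAE = T − C, the time for counts to rise 1 log10 versus the unexposed control. Two separate experiments were run.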

Experiment [5] has as its system Staphylococcus aureus. Nature of the experiment: Antimicrobial activity against vancomycin-susceptible-, methicillin-resistant Staphylococcus aureus 1130 assessed as post-antibiotic effect at 10 times MIC pre-exposed to Telavancin for 1 hr by plate counting method. The method in brief:
as §2

In experiment [6] the test system is Staphylococcus aureus. Nature of the experiment: Antimicrobial activity against vancomycin-intermediate-, methicillin-resistant Staphylococcus aureus 555 assessed as post-antibiotic effect at 10 times MIC pre-exposed to Telavancin for 1 hr by plate counting method. The method in brief:
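Viable plate count method in Mueller-Hinton broth. Direct colony suspension inoculum of about 5 × 10^6 CFU/ml was exposed to 10× MIC for 1 h at 35°C in a shaking water bath, then diluted 1:1,000 to remove drug. Counts were taken before exposure, at 0 h, then every 2 h until McFarland no. 1 turbidity. PAE = T − C, the time to a 1 log10 rise versus an unexposed growth control.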

In experiment [7] the test system is Streptococcus agalactiae. Nature of the experiment: Antimicrobial activity against Streptococcus agalactiae HMC 5 assessed as post-antibiotic effect at 10 times MIC pre-exposed to Telavancin for 1 hr by plate counting method. The method in brief: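 Organisms were suspended in Mueller-Hinton broth from overnight blood agar colonies at about 5 × 10^6 CFU/ml. Cultures were exposed to telavancin at 10× MIC for 1 h at 35°C in a shaking water bath, then diluted 1:1,000 to remove the drug, with an untreated growth control. Viable counts were taken before exposure, at 0 h, then every 2 h until McFarland no. 1 turbidity. PAE = T − C, the time to a 1 log10 rise. Two experiments.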

Experiment [8] has as its system Staphylococcus aureus. Description: Antimicrobial activity against vancomycin-susceptible-, methicillin-resistant Staphylococcus aureus 1306 assessed as time required to induce sub-MIC effect at 0.2 times MIC exposed for 2 hrs by plate counting method. The method in brief: (§3)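 Sub-MIC effect: cultures not preexposed to drug were diluted and handled as in the PA-SME procedure in Mueller-Hinton broth with final 0.2, 0.3 or 0.4× MIC, plus a drug-free control. Viable plate counts were taken every 2 h until McFarland 1 turbidity. Duration was derived from growth curves. Two experiments were run, each with a new inoculum.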

The subject of experiment [9] is Streptococcus agalactiae. Description: Antimicrobial activity against Streptococcus agalactiae HMC 5 assessed as time required to induce sub-MIC effect at 0.2 times MIC exposed for 2 hrs by plate counting method. The procedure, abridged: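 Unexposed Mueller-Hinton broth cultures (about 5 × 10^6 CFU/ml, 35°C) were handled as in the PA-SME set but without the 10× MIC pre-exposure. They were diluted 1:1,000, then given telavancin at final 0.2, 0.3 or 0.4× MIC, with a drug-free control. Viable counts were taken every 2 h until McFarland no. 1 turbidity. Effect duration comes from log10 CFU/ml-time plots; two separate experiments with new inocula.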

The subject of experiment [10] is Staphylococcus aureus. Description: Antimicrobial activity against vancomycin-susceptible-, methicillin-resistant Staphylococcus aureus 1130 assessed as time required to induce post antibiotic sub-MIC effect at 0.2 times MIC pre-exposed to Telavancin for […] by plate counting method. The method in brief:
(§4)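 After 1 h preexposure to 10× MIC at 35°C and 1:1,000 dilution, cultures were split, and drug was re-added to final 0.2, 0.3 or 0.4× MIC, with a drug-free tube. Viable counts were taken every 2 h until McFarland 1 turbidity. Duration was derived from log10 CFU/ml versus time curves. Two experiments were run, each with a new inoculum.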

For experiment [11], the system named is Enterococcus faecalis. Description: Antimicrobial activity against Enterococcus faecalis ATCC 29212 assessed as time required to induce post antibiotic sub-MIC effect at 0.2 times MIC […] by plate counting method. The method in brief: (§5)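 Mueller-Hinton broth cultures of about 5 × 10^6 CFU/ml were pre-exposed to telavancin at 10× MIC for 1 h at 35°C, then diluted 1:1,000. Telavancin was re-added to final 0.2, 0.3 or 0.4× MIC, alongside a drug-free tube. Viable counts were taken before exposure, after dilution, then every 2 h until McFarland no. 1 turbidity. Duration comes from log10 CFU/ml-versus-time plots; two separate experiments with fresh inocula.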

For experiment [12], the system named is Enterococcus faecalis. Nature of the experiment: Antimicrobial activity against Enterococcus faecalis HMC 571 assessed as time required to induce post antibiotic sub-MIC effect at 0.2 times MIC pre-exposed to Telavancin […] by plate counting method. The method in brief:
as §5

Experiment [13] has as its system Staphylococcus aureus. Description: Antimicrobial activity against vancomycin-susceptible-, methicillin-resistant Staphylococcus aureus ATCC 33591 assessed as time required to induce sub-MIC effect at 0.3 times MIC exposed for 2 hrs by plate counting method. The procedure, abridged:
as §3

Experiment [14] deals with Staphylococcus aureus. Nature of the experiment: Antimicrobial activity against vancomycin-susceptible-, methicillin-resistant Staphylococcus aureus 1307 assessed as time required to induce post antibiotic sub-MIC effect at 0.3 times MIC […] by plate counting method. The method in brief:
as §4

Experiment [15] concerns Staphylococcus aureus. Description: Antimicrobial activity against heterogenous vancomycin-intermediate-, methicillin-resistant Staphylococcus aureus 873 assessed as time required to induce post antibiotic sub-MIC effect at 0.3 times MIC […] by plate counting method. The method in brief:
as §1

The subject of experiment [16] is Staphylococcus aureus. Nature of the experiment: Antimicrobial activity against heterogenous vancomycin-intermediate-, methicillin-resistant Staphylococcus aureus 618 assessed as time required to induce post antibiotic sub-MIC effect at 0.3 times MIC […] by plate counting method. The procedure, abridged:
as §1

Experiment [17] deals with Staphylococcus aureus. Nature of the experiment: Antimicrobial activity against vancomycin-intermediate-, methicillin-resistant Staphylococcus aureus 555 assessed as time required to induce post antibiotic sub-MIC effect at 0.3 times MIC […] by plate counting method. The method in brief:
as §1

Experiment [18] relates to Streptococcus agalactiae. Description: Antimicrobial activity against Streptococcus agalactiae HMC 5 assessed as time required to induce post antibiotic sub-MIC effect at 0.3 times MIC […] by plate counting method. The procedure, abridged: as §5

In the case of `CCCCCCCCCCNCCN[C@@]1(C)C[C@H](O[C@H]2[C@H](Oc3c4cc5cc3Oc3ccc(cc3Cl)[C@@H](O)[C@@H](NC(=O)[C@@H](CC(C)C)NC)C(=O)N[C@@H](CC(N)=O)C(=O)N[C@H]5C(=O)N[C@H]3C(=O)N[C@H](C(=O)N[C@H](C(=O)O)c5cc(O)c(CNCP(=O)(O)O)c(O)c5-c5cc3ccc5O)[C@H](O)c3ccc(c(Cl)c3)O4)O[C@H](CO)[C@@H](O)[C@@H]2O)O[C@@H](C)[C@H]1O` [TELAVANCIN], the values for the MIC in the experiment with Staphylococcus aureus [1] and in the experiment on Staphylococcus aureus [3] were 0.25 µg/mL (≈ 0.142 µM) and 0.5 µg/mL (≈ 0.285 µM), respectively. The PAE in the experiment on Staphylococcus aureus [2] worked out at 9.6 h; in the experiment on Staphylococcus aureus [4] it was 1.5 h; with Staphylococcus aureus [5] it was 1.4 h; in the experiment with Staphylococcus aureus [6], 3.4 h; in the experiment with Streptococcus agalactiae [7] it was 0.4 h; in the experiment with Staphylococcus aureus [8], 0.7 h. The PAE in the experiment on Streptococcus agalactiae [9] is 0.2 h; in the experiment with Staphylococcus aureus [10] it was 5.4 h; with Enterococcus faecalis [11], 5.3 h; in the experiment with Enterococcus faecalis [12], 3.9 h; in the experiment with Staphylococcus aureus [13] it was 1.4 h; in the experiment on Staphylococcus aureus [14], more than 10.5 h. In addition, the PAE with Staphylococcus aureus [15] is 4.8 h; with Staphylococcus aureus [16] it was 8.3 h; in the experiment with Staphylococcus aureus [17], 10.3 h; in the experiment on Streptococcus agalactiae [18] it was 4.7 h.
